Experimental data published in ChEMBL document CHEMBL1142699 (J Med Chem, 2005).
Numbered stars: 1 amine (or outer) side, 2 acyl side, 3 side chain; on linkers, the order of the positions; unused ones are H or OH. Square brackets hold non-standard residues; d marks the D form. Peptide text beside a SMILES is read from it. * marks the point of attachment. X1 = N[C@@H](Cc1ccccc1)CN(CC(=O)[*:2])[*:1]; Phe(4-F) = N[C@@H](Cc1ccc(F)cc1)C(=O)O; N(NH2)2 = NN(N)*; NHNH2 = NN*

Assays:
[1] = target: Nociceptin receptor (Mus musculus) (UniProt P35377); test: Maximal inhibition of electrically evoked contraction of mouse vas deferens; assay type: functional, tissue-based
Nociceptin receptor [2] = target: Nociceptin receptor (Cavia porcellus, UniProt P47748); test: Inhibition of electrically evoked contraction of guinea pig ileum; assay type: functional, tissue-based
In short: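 Guinea pig ileum from albino animals (250-300 g), in Krebs at 37 °C under 0.3 g resting tension. Field-stimulated with 1 ms supramaximal pulses at 0.05 Hz; twitches recorded isotonically. After ~1 h equilibration, cumulative concentration-response curves in 0.5 log steps. […] 5-8 experiments.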

Nociceptin receptor [3] = target: Nociceptin receptor (Mus musculus, UniProt P35377); test: Inhibition of electrically evoked contraction of mouse vas deferens; assay type: functional
In short: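 Vas deferens from male Swiss mice (25-30 g), in Mg2+-free Krebs at 33 °C under 0.3 g resting tension. Field-stimulated with 1 ms supramaximal pulses at 0.05 Hz; twitches recorded isotonically. After ~1 h equilibration, cumulative concentration-response curves in 0.5 log steps. […] 5-8 experiments.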

[4] = target: Nociceptin receptor (Cavia porcellus) (UniProt P47748); test: Maximal inhibition of electrically evoked contraction of guinea pig ileum; assay type: functional, tissue-based
Nociceptin receptor [5] = target: T1, Nociceptin receptor (Homo sapiens, UniProt P41146); test: Receptor binding affinity for recombinant human N/OFQ peptide receptor (NOP) expressed in chinese hamster ovary cells; assay type: cell-based, CHO
[6] = target: Nociceptin receptor (Cavia porcellus) (UniProt P47748); test: Antagonistic potency against N/OFQ in electrically evoked contractions of guinea pig ileum at 1 uM; assay type: functional, tissue-based
[7] = target: Nociceptin receptor (Mus musculus) (UniProt P35377); test: Inhibition of electrically evoked contraction of mouse vas deferens; Effect evident only in some tissues; assay type: functional; details: filed as agonist
[8] = target: Nociceptin receptor (Cavia porcellus) (UniProt P47748); test: Maximal inhibition of electrically evoked contraction of guinea pig ileum; Effect evident only in some tissues; assay type: functional, tissue-based; details: filed as agonist
[9] = target: Nociceptin receptor (Mus musculus) (UniProt P35377); test: Antagonistic potency against N/OFQ in electrically evoked contraction of mouse vas deferens at 1 uM; assay type: functional, tissue-based
In short: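 Male Swiss mice (25-30 g). Vas deferens in 5 mL baths of Mg2+-free Krebs at 33 °C, 0.3 g tension, field-stimulated with supramaximal 1 ms pulses at 0.05 Hz, isotonic recording.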

[10] = target: Nociceptin receptor (Cavia porcellus) (UniProt P47748); test: Inhibition of electrically evoked contraction of guinea pig ileum; Effect evident only in some tissues; assay type: functional, tissue-based; details: filed as agonist
Nociceptin receptor [11] = target: T1, Nociceptin receptor; test: Agonist potency against GTPgammaS binding in CHO cell membranes expressing the human NOP receptor (CHOhNOP)
[12] = target: Nociceptin receptor (Mus musculus) (UniProt P35377); test: Maximal inhibition of electrically evoked contraction of mouse vas deferens; Effect evident only in some tissues; assay type: functional; details: filed as agonist
Nociceptin receptor [13] = target: T1, Nociceptin receptor; test: Inhibition of forskolin stimulated cAMP levels in CHO cells expressing the human NOP receptor (CHOhNOP)

Nociceptin receptor (Mus musculus), sequence (P35377 whole entry): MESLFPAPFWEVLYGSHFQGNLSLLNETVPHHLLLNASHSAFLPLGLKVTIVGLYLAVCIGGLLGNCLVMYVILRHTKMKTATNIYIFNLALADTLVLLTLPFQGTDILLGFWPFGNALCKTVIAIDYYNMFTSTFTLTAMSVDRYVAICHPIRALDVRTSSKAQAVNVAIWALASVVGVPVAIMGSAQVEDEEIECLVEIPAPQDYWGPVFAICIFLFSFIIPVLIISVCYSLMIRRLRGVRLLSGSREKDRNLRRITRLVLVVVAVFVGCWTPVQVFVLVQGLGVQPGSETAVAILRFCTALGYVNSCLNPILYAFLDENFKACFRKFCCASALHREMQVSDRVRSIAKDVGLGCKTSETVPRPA
T1 sequence (P41146 whole entry): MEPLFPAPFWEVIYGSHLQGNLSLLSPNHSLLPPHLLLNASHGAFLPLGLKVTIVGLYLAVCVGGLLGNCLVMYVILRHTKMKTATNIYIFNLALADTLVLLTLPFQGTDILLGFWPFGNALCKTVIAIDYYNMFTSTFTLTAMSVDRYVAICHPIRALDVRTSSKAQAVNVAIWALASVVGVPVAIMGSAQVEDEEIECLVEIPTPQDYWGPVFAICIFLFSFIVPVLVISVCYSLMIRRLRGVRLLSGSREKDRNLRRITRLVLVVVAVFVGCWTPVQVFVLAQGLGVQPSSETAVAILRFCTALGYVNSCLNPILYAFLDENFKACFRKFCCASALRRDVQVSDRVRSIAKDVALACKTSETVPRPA
Nociceptin receptor (Cavia porcellus), sequence (P47748 whole entry): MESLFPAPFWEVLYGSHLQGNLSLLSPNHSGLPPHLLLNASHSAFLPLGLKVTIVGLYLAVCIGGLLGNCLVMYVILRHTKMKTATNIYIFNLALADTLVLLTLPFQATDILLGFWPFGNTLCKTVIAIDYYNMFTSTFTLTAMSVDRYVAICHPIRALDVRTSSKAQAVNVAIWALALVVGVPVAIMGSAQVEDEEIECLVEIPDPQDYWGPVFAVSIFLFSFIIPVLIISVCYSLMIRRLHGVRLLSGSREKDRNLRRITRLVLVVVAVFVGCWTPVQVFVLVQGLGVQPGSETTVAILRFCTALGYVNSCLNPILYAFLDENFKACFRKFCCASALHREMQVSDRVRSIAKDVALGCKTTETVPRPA
Nociceptin receptor (Mus musculus, UniProt P35377), sequence (P35377 whole entry): as the sequence (P35377 whole entry) above
Nociceptin receptor (Cavia porcellus, UniProt P47748), sequence (P47748 whole entry): as the sequence (P47748 whole entry) above

For `CC(C)C[C@H](NC(=O)[C@H](CCCCN)NC(=O)[C@H](CCCN=C(N)N)NC(=O)[C@H](C)NC(=O)[C@H](CO)NC(=O)[C@H](CCCCN)NC(=O)[C@H](CCCN=C(N)N)NC(=O)[C@H](C)NC(=O)CNC(=O)[C@@H](NC(=O)[C@H](Cc1ccc(F)cc1)NC(=O)CNC(=O)CNC(=O)[C@@H](N)Cc1ccccc1)[C@@H](C)O)C(=O)N[C@@H](C)C(=O)N[C@@H](CC(N)=O)C(=O)N[C@@H](CCC(N)=O)C(N)=O`, which Emax [1] is on record?
The Emax was 92%.

What about the EC50 (Nociceptin receptor [2]) of the same molecule?
Its EC50 is 1.86 nM.

What about the EC50 (Nociceptin receptor [3]) of the same molecule?
The EC50 was 2.57 nM.

What about the Emax [4] of the same molecule?
Its Emax is 56%.

For `C[C@H](NC(=O)CNC(=O)[C@@H](NC(=O)[C@H](Cc1ccccc1)NC(=O)CNC(=O)CNC(=O)CNCc1ccccc1)[C@@H](C)O)C(=O)N[C@@H](CCCN=C(N)N)C(=O)N[C@@H](CCCCN)C(=O)N[C@@H](CO)C(=O)N[C@@H](C)C(=O)N[C@@H](CCCN=C(N)N)C(=O)N[C@@H](CCCCN)C(=O)N[C@@H](CCCN=C(N)N)C(=O)N[C@@H](CCCCN)C(=O)N[C@@H](CC(N)=O)C(=O)N[C@@H](CCC(N)=O)C(N)=O`, which Ki (Nociceptin receptor [5]) is on record?
The Ki was 0.129 nM.

For `CC(C)C[C@H](NC(=O)[C@H](CCCCN)NC(=O)[C@H](CCCN=C(N)N)NC(=O)[C@H](C)NC(=O)[C@H](CO)NC(=O)[C@H](CCCCN)NC(=O)[C@H](CCCN=C(N)N)NC(=O)[C@H](C)NC(=O)CNC(=O)[C@@H](NC(=O)[C@H](Cc1ccc(F)cc1)NC(=O)CNC(=O)CNC[C@@H](N)Cc1ccccc1)[C@@H](C)O)C(=O)N[C@@H](C)C(=O)N[C@@H](CC(N)=O)C(=O)N[C@@H](CCC(N)=O)C(N)=O` (H-[X1]G[Phe(4-F)]TGARKSARKLANQ-NH2), which pKb [6] is on record?
The pKb was 8.32.

And the Activity [7]?
Its Activity is “Agonist”.

What about the Emax [8] of the same molecule?
Its Emax is “Agonist”.

What about the pKb [9] of the same molecule?
The pKb was 7.9.

And the “Log EC50” value [10]?
Its value is “Agonist”.

What about the EC50 (Nociceptin receptor [11]) of the same molecule?
Its EC50 is 0.813 nM.

What about the Emax [12] of the same molecule?
Its Emax is “Agonist”.

And the Ki (Nociceptin receptor [5])?
The Ki was 0.0479 nM.

And the EC50 (Nociceptin receptor [13])?
Its EC50 is 0.479 nM.

What does the source list for `C[C@H](NC(=O)CNC(=O)[C@@H](NC(=O)[C@H](Cc1ccccc1)NC(=O)CNC(=O)CNC[C@@H](N)Cc1ccccc1)[C@@H](C)O)C(=O)N[C@@H](CCCN=C(N)N)C(=O)N[C@@H](CCCCN)C(=O)N[C@@H](CO)C(=O)N[C@@H](C)C(=O)N[C@@H](CCCN=C(N)N)C(=O)N[C@@H](CCCCN)C(=O)N[C@@H](CCCN=C(N)N)C(=O)N[C@@H](CCCCN)C(=O)N[C@@H](CC(N)=O)C(=O)N[C@@H](CCC(N)=O)C(N)=O` (H-[X1]GFTGARKSARKRKNQ-NH2)?
EC50 (Nociceptin receptor [11]): 0.933 nM; Ki (Nociceptin receptor [5]): 0.0316 nM; EC50 (Nociceptin receptor [13]): 0.24 nM

`CC(C)C[C@H](NC(=O)[C@H](CCCCN)NC(=O)[C@H](CCCNC(=N)N)NC(=O)[C@H](C)NC(=O)[C@H](CO)NC(=O)[C@H](CCCCN)NC(=O)[C@H](CCCNC(=N)N)NC(=O)[C@H](C)NC(=O)CNC(=O)[C@@H](NC(=O)[C@H](Cc1ccccc1)NC(=O)CNC(=O)CNC(=O)[C@@H](N)Cc1ccccc1)[C@@H](C)O)C(=O)N[C@@H](C)C(=O)N[C@@H](CC(N)=O)C(=O)N[C@@H](CCC(N)=O)C(=O)O` was tested. Which Emax [1] did it give?
Its Emax is 95%.

What about the Emax [4] of the same molecule?
Its Emax is 58%.

`C[C@H](NC(=O)CNC(=O)[C@@H](NC(=O)[C@H](Cc1ccccc1)NC(=O)CNC(=O)CNC[C@@H](N)Cc1ccccc1)[C@@H](C)O)C(=O)N[C@@H](CCCN=C(N)N)C(=O)N[C@@H](CCCCN)C(=O)N[C@@H](CO)C(=O)N[C@@H](C)C(=O)N[C@@H](CCCN=C(N)N)C(=O)N[C@@H](CCCCN)C(=O)N[C@@H](CCCN=C(N)N)C(=O)N[C@@H](CCCCN)C(=O)N[C@@H](CC(N)=O)C(=O)N[C@@H](CCC(=O)N(N)N)C(=O)NN` (H-[X1]GFTGARKSARKRKNE(N(NH2)2)-NHNH2) was tested. Which pKb [6] did it give?
Its pKb is 7.47.

What about the Activity [7] of the same molecule?
The Activity was “Agonist”.

What about the Emax [8] of the same molecule?
The Emax was “Agonist”.

What about the pKb [9] of the same molecule?
The pKb was 8.04.

What about the “Log EC50” value [10] of the same molecule?
The value was “Agonist”.

What about the Emax [12] of the same molecule?
Its Emax is “Agonist”.

`C[C@H](NC(=O)CNC(=O)[C@@H](NC(=O)[C@H](Cc1ccc(F)cc1)NC(=O)CNC(=O)CNC(=O)[C@@H](N)Cc1ccccc1)[C@@H](C)O)C(=O)N[C@@H](CCCNC(=N)N)C(=O)N[C@@H](CCCCN)C(=O)N[C@@H](CO)C(=O)N[C@@H](C)C(=O)N[C@@H](CCCNC(=N)N)C(=O)N[C@@H](CCCCN)C(=O)N[C@@H](CCCNC(=N)N)C(=O)N[C@@H](CCCCN)C(=O)N[C@@H](CC(N)=O)C(=O)N[C@@H](CCC(N)=O)C(N)=O` was tested. Which EC50 (Nociceptin receptor [2]) did it give?
Its EC50 is 1.05 nM.

And the Ki (Nociceptin receptor [5])?
The Ki was 0.00479 nM.

And the EC50 (Nociceptin receptor [3])?
The EC50 was 0.437 nM.

What does the source list for `C[C@H](NC(=O)CNC(=O)[C@@H](NC(=O)[C@H](Cc1ccc(F)cc1)NC(=O)CNC(=O)CNC(=O)[C@@H](N)Cc1ccccc1)[C@@H](C)O)C(=O)N[C@@H](CCCN=C(N)N)C(=O)N[C@@H](CCCCN)C(=O)N[C@@H](CO)C(=O)N[C@@H](C)C(=O)N[C@@H](CCCN=C(N)N)C(=O)N[C@@H](CCCCN)C(=O)N[C@@H](CCCN=C(N)N)C(=O)N[C@@H](CCCCN)C(=O)N[C@@H](CC(N)=O)C(=O)N[C@@H](CCC(=O)N(N)N)C(=O)NN`?
Emax [1]: 94%; Emax [4]: 55%
